The values below come from ChEMBL document CHEMBL2311269, “Identification of benzofuran-3-yl(phenyl)methanones as novel SIRT1 inhibitors: binding mode, inhibitory mechanism and biological action” (Eur J Med Chem, 2013).

The target in assay [1] is T1, NAD-dependent protein deacetylase sirtuin-1 (Homo sapiens, UniProt Q96EB6).
T1 sequence (Q96EB6 whole entry): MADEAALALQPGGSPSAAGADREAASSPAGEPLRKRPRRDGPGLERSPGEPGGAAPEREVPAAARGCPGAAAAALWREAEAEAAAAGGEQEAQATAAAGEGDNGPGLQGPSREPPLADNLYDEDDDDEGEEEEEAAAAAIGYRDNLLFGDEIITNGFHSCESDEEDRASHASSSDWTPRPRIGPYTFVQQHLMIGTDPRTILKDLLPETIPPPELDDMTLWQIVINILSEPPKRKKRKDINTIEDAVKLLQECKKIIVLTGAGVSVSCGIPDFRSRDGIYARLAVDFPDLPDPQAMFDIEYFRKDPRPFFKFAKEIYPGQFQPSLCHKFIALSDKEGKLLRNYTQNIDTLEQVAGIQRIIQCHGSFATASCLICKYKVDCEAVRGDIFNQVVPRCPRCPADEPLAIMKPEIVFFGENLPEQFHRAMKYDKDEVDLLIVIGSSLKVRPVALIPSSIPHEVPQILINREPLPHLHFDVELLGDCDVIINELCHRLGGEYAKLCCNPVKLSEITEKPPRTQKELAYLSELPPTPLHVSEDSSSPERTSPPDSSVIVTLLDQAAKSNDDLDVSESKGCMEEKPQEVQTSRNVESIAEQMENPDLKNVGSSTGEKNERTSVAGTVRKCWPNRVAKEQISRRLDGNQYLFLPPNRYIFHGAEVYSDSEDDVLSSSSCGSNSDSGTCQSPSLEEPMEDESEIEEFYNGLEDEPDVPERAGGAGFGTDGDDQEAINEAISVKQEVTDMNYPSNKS
The experiment in a line: Inhibition of N-terminal His6-tagged SIRT1 coding region (156-664) (unknown origin) expressed in Escherichia coli BL21(DE3) using 31.25 uM ac-RHKKac-AMC and 750 uM NAD+ as substrate after 45 mins by fluorometric analysis.

Assay [2] deals with T2, NAD-dependent protein deacetylase sirtuin-1 (Homo sapiens) (UniProt Q96EB6).
T2 sequence (whole entry): T1 sequence (Q96EB6 whole entry)
The experiment in a line: Inhibition of N-terminal His6-tagged SIRT1 coding region (156-664) (unknown origin) expressed in Escherichia coli BL21(DE3) using 100 uM ac-RHKKac-AMC and 20 uM NAD+ as substrate after 45 mins by fluorometric analysis.

Assay [3] has as its system MCF7. The experiment in a line: Effect on p53 protein level in human MCF7 cells at 1.2 to 100 uM after 6 hrs by Western blot analysis. It counts as functional, cell-based. Summed up:
(§1)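 MCF-7 cells grown in DMEM with 10% fetal calf serum were treated with graded inhibitor concentrations. Lysate protein was run on a 9% gel, transferred to nitrocellulose, blocked 1 h at room temperature in 5% milk/TBST, and probed for acetyl-p53 and total p53.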
A general note: A western blot detects proteins with antibodies after separation by electrophoresis.

Assay [4] deals with T2, NAD-dependent protein deacetylase sirtuin-1 (Homo sapiens). The experiment in a line: Inhibition of SIRT1-mediated p53 deacetylation in human MCF7 cells after 6 hrs by Western blot analysis. It counts as cell-based. In a few lines: as §1
The target in assay [5] is T3, NAD-dependent protein deacetylase sirtuin-1 (Homo sapiens, UniProt Q96EB6, I347A). Description: Mixed type inhibition of N-terminal His6-tagged SIRT1 I347A mutant (unknown origin) expressed in Escherichia coli BL21(DE3) using NAD+ as substrate by Lineweaver-Burk plot analysis in presence of ac-RHKKac-AMC. Summed up:
(§2)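 Velocities of each SIRT1 point mutant were measured at varied inhibitor concentrations with NAD+ varied and peptide present. Reciprocal velocities were plotted against 1/[NAD+], the slopes were replotted versus inhibitor concentration, and Ki was taken from the x-intercepts of these secondary plots.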

Assay [6] deals with T4, NAD-dependent protein deacetylase sirtuin-1 (Homo sapiens, UniProt Q96EB6, F312L). Description: Mixed type inhibition of N-terminal His6-tagged SIRT1 F312L mutant (unknown origin) expressed in Escherichia coli BL21(DE3) using NAD+ as substrate by Lineweaver-Burk plot analysis in presence of ac-RHKKac-AMC. Summed up: as §2
In assay [7] the target is T5, NAD-dependent protein deacetylase sirtuin-1 (Homo sapiens, UniProt Q96EB6, N346A). The experiment in a line: Mixed type inhibition of N-terminal His6-tagged SIRT1 N346A mutant (unknown origin) expressed in Escherichia coli BL21(DE3) using NAD+ as substrate by Lineweaver-Burk plot analysis in presence of ac-RHKKac-AMC. Summed up:
as §2

The target of assay [8] is T3, NAD-dependent protein deacetylase sirtuin-1. The experiment in a line: Inhibition of N-terminal His6-tagged SIRT1 I347A mutant (unknown origin) expressed in Escherichia coli BL21(DE3) using ac-RHKKac-AMC as substrate after 45 mins by fluorometric analysis. Summed up:
(§3)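 Mutant SIRT1 enzyme levels were set to give the same deacetylase activity as wild type. The AMC-peptide/NAD+ fluorogenic assay ran in Tris pH 8.0 buffer for 45 min at room temperature, followed by nicotinamide stop, trypsin development and a 340/490 nm fluorescence read. IC50 was obtained by curve fitting.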

Assay [9] has as its target T5, NAD-dependent protein deacetylase sirtuin-1. The experiment in a line: Inhibition of N-terminal His6-tagged SIRT1 N346A mutant (unknown origin) expressed in Escherichia coli BL21(DE3) using ac-RHKKac-AMC as substrate after 45 mins by fluorometric analysis. In a few lines:
as §3

For assay [10], the target named is T4, NAD-dependent protein deacetylase sirtuin-1. Description: Inhibition of N-terminal His6-tagged SIRT1 F312L mutant (unknown origin) expressed in Escherichia coli BL21(DE3) using ac-RHKKac-AMC as substrate after 45 mins by fluorometric analysis. In a few lines:
as §3

The target of assay [11] is T6, NAD-dependent protein deacetylase sirtuin-1 (Homo sapiens, UniProt Q96EB6, F273L). The experiment in a line: Inhibition of N-terminal His6-tagged SIRT1 F273L mutant (unknown origin) expressed in Escherichia coli BL21(DE3) using ac-RHKKac-AMC as substrate after 45 mins by fluorometric analysis. In a few lines: as §3
The test system of assay [12] is T7, NAD-dependent protein deacetylase sirtuin-3, mitochondrial (Homo sapiens), Q9NTG7 [L195F].
T7 sequence (whole entry): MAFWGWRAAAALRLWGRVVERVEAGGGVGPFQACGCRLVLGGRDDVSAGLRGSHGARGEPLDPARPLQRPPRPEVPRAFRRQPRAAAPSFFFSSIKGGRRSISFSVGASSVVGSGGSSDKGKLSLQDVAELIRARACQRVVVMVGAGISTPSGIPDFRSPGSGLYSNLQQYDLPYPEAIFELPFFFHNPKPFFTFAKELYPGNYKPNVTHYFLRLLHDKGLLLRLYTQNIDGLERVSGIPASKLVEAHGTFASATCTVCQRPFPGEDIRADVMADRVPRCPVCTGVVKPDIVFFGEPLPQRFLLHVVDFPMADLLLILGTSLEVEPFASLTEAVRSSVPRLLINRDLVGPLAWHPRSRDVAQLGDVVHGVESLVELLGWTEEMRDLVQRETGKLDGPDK
Description: Inhibition of N-terminal His6-tagged SIRT3 L195F mutant (unknown origin) expressed in Escherichia coli BL21(DE3) using ac-RHKKac-AMC as substrate at 50 to 100 uM after 45 mins by fluorometric analysis.

For assay [13], the target named is T1, NAD-dependent protein deacetylase sirtuin-1. Description: Mixed-type inhibition of N-terminal His6-tagged SIRT1 coding region (156-664) (unknown origin) expressed in Escherichia coli BL21(DE3) using NAD+ as substrate by Lineweaver-Burk plot analysis in presence of ac-RHKKac-AMC. In a few lines:
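With ac-RHKK(ac)-AMC held fixed, NAD+ was varied at several inhibitor concentrations. Fluorogenic deacetylation velocities were analysed by Lineweaver–Burk plots against NAD+ concentration.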

Assay [14] has as its target T2, NAD-dependent protein deacetylase sirtuin-1 (Homo sapiens). The experiment in a line: Noncompetitive inhibition of N-terminal His6-tagged SIRT1 coding region (156-664) (unknown origin) expressed in Escherichia coli BL21(DE3) using ac-RHKKac-AMC as substrate by Lineweaver-Burk plot analysis in presence of NAD+.
For assay [15] the target is unchanged. The experiment in a line: Reversible inhibition of N-terminal His6-tagged SIRT1 coding region (156-664) (unknown origin) expressed in Escherichia coli BL21(DE3) using ac-RHKKac-AMC as substrate incubated at 10-fold IC50 for 30 mins followed by 100-fold dilution measured up to 40 mins by fluorometric analysis. In a few lines:
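Enzyme was preincubated with inhibitor or DMSO at room temperature for 30 min, then rapidly diluted 100-fold into reaction buffer containing NAD+ and ac-RHKK(ac)-AMC. Deacetylated product was monitored over time, and the slope of the inhibitor curve was compared with the DMSO control.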

In assay [16] the target is T6, NAD-dependent protein deacetylase sirtuin-1. The experiment in a line: Mixed type inhibition of N-terminal His6-tagged SIRT1 F273L mutant (unknown origin) expressed in Escherichia coli BL21(DE3) using NAD+ as substrate by Lineweaver-Burk plot analysis in presence of ac-RHKKac-AMC. In a few lines: as §2

As usually defined, the IC50 is the concentration that inhibits the measured activity by half. A lower IC50 goes with higher potency. As a reminder, the Ki is the dissociation constant of the complex between target and ligand, obtained from inhibition or displacement.

The source made the active and inactive calls. The calls are words filed in the database; no cut-off is given here.

T6 sequence (Q96EB6 2-747 F273L limits assumed): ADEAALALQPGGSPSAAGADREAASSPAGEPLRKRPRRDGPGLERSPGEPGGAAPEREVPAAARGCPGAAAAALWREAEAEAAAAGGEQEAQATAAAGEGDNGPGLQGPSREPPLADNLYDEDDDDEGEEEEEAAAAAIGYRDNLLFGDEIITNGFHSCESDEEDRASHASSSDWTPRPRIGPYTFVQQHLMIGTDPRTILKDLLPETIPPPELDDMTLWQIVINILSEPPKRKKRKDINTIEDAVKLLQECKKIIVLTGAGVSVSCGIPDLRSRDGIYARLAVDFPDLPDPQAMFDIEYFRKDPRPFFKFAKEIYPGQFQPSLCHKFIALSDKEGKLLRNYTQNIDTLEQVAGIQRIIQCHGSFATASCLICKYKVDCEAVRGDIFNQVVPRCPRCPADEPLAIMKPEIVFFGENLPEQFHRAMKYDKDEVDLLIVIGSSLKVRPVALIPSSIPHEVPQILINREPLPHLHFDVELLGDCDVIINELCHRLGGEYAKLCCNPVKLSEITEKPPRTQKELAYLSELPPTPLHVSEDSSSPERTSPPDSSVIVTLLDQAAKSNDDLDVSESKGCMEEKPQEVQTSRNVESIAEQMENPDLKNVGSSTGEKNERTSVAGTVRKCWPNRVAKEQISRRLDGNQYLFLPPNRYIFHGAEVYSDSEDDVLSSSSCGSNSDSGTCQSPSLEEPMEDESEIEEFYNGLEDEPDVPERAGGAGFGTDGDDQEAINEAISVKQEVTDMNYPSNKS
T5 sequence (Q96EB6 2-747 N346A limits assumed): as the sequence (Q96EB6 2-747 F273L limits assumed) above, with L272F, N345A counted along it
T3 sequence (Q96EB6 2-747 I347A limits assumed): as the sequence (Q96EB6 2-747 F273L limits assumed) above, with L272F, I346A counted along it
T4 sequence (Q96EB6 2-747 F312L limits assumed): as the sequence (Q96EB6 2-747 F273L limits assumed) above, with L272F, F311L counted along it

Turning to `COc1ccc(OC)c(C(=O)c2coc3ccc(OC(C)=O)cc23)c1`, the IC50 in assay [1] was more than 300 µM.
In assay [1], `Cc1ccc(C(=O)c2coc3c2cc(O)c2ccccc23)cc1` showed an IC50 of more than 300 µM.
Still for that read-out and setting: for `O=C(c1ccccc1)c1coc2cc(Br)c(O)c(Br)c12` the value was 198 µM.
Regarding `O=C(c1cc(O)ccc1O)c1coc2ccc(O)cc12`, the inhibition entry in assay [2], in assay [12], in assay [14] and in assay [15] was “Active” in each case. In addition, the result in [3] was inactive. The inhibition entry in [4] was “Dose-dependent effect”. Also, the Ki was determined as 174 µM in assay [5]; 254 µM in assay [6]; 253 µM in assay [7]; 0.8 µM in [13]; 219 µM in [16]. For the same molecule, the IC50 was 421 µM in [8]; 283 µM in [9]; 550 µM in assay [10]; 491 µM in assay [11]; 2.8 µM in assay [1].
With `O=C(c1ccccc1)c1coc2ccc(O)c(CN3CCOCC3)c12`, the IC50 in assay [1] was more than 300 µM.
On the same count and under the same terms, with `COc1ccc(OC)c(C(=O)c2coc3cc(Br)c(O)c(Br)c23)c1` the figure was more than 300 µM; with `CC(=O)Oc1ccc2occ(C(=O)c3ccccc3)c2c1`, more than 300 µM.
In turn, `COc1ccc(OC)c(C(=O)c2coc3ccc(O)cc23)c1` came in with an IC50 in assay [1] of more than 300 µM.
In assay [1], `COc1ccc(O)c(C(=O)c2coc3ccc(O)cc23)c1` showed an IC50 of 45.1 µM.
Same read-out and setting: with `COc1ccc(OC)c(C(=O)c2coc3ccc(O)c(CN4CCOCC4)c23)c1` the figure was more than 300 µM; with `O=C(c1ccc(OCc2ccccc2)cc1)c1coc2cc(Br)c(O)c(Br)c12`, more than 300 µM.
The molecule `COc1cc2c(C(=O)c3ccc(Br)cc3)c(C)oc2c2ccccc12` registered an IC50 in [1] of more than 300 µM.
`COc1ccc(O)cc1C(=O)c1coc2ccc(O)cc12` gave an IC50 in [1] of 41.7 µM. This counts as double-digit micromolar.
The same measure, in the same setting: with `O=C(c1ccccc1)c1coc2c1cc(O)c1ccccc12` the figure was more than 300 µM; with `O=C(c1ccccc1O)c1coc2ccc(O)cc12`, 71.4 µM; with `Cc1oc2ccc(O)cc2c1C(=O)c1ccc(Br)cc1`, 243 µM.
In [1], `O=C(c1ccc(Br)cc1)c1coc2ccc(O)cc12` came in with an IC50 of 240 µM. The IC50 values of the last two molecules are within 1.5-fold of each other.
In [1], `COc1ccc(C(=O)c2coc3c2cc(O)c2ccccc23)cc1` showed an IC50 of 256 µM.
In assay [1], `O=C(c1cccc(O)c1)c1coc2ccc(O)cc12` displayed an IC50 of 31.2 µM.
Still for that read-out and setting: for `O=C(c1ccc(Br)cc1)c1coc2c1cc(O)c1ccccc12` the value was 146 µM; for `Cc1cc2occ(C(=O)c3ccc(Cl)cc3)c2cc1O`, 88 µM.
